Counter-ions that a name gives are not always drawn.
Columns and labels:
HeLa = assay: Cytotoxicity against human HeLa cells assessed as reduction in cell viability incubated for 72 hrs measured by crystal violet based micro plate reader method; conditions: hela, 72 h
How it was run: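 Two-day-old confluent HeLa Ohio monolayers exposed to half-log dilutions (100 μM downward) in 2% FCS medium for 72 h at 37 °C, 5% CO2. Cells fixed and stained with crystal violet/formalin, dye eluted with acidified citrate-ethanol, OD read at 550/630 nm. Viability expressed relative to six mock-treated controls; CC50 is the mean of at least 3 tests.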

Coxsackievirus B3 [1] = assay: Antiviral activity against wild type Coxsackievirus B3 97927 infected in human HeLa cell line assessed as inhibition of virus-induced cytopathic effect measured after 48 hrs by crystal violet uptake assay; type: functional, organism-based
How it was run: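 Coxsackievirus B3 infection of 2-day-old HeLa Ohio monolayers in 2% FCS medium. Half-log dilutions from 100 μM added just before infection; guanidine hydrochloride served as positive control. Antiviral activity calculated per Pauwels; IC50 is the mean of at least 3 separate tests.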

Coxsackievirus B3 [2] = assay: Antiviral activity against pleconaril-resistant Coxsackievirus B3 97927 11207K/I1092 mutant infected in human HeLa cell line assessed as inhibition of virus-induced cytopathic effect measured after 48 hrs by crystal violet uptake assay; type: functional, organism-based
How it was run: (§1)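 HeLa Ohio monolayers, 2 days old and confluent, in MEM with 2% FCS. Serial half-log compound dilutions from 100 μM were added just before CVB3 infection. Activity was calculated per Pauwels against six cell and six virus controls; mean IC50 from ≥3 experiments.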

Coxsackievirus B3 [3] = assay: Antiviral activity against pleconaril-resistant Coxsackievirus B3 97927 11207M/I1092 mutant infected in human HeLa cell line assessed as inhibition of virus-induced cytopathic effect measured after 48 hrs by crystal violet uptake assay; type: functional, organism-based; how it was run: as §1
Coxsackievirus B3 [4] = assay: Antiviral activity against pleconaril-resistant Coxsackievirus B3 97927 11207T/I1092 mutant infected in human HeLa cell line assessed as inhibition of virus-induced cytopathic effect measured after 48 hrs by crystal violet uptake assay; type: functional, organism-based; how it was run: as §1
rhinovirus A2 = assay: Antiviral activity against Rhinovirus A2 infected in human HeLa cell line assessed as inhibition of virus-induced cytopathic effect measured after 72 hrs by crystal violet uptake assay; type: functional, organism-based
How it was run: (§2)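 HeLa Ohio monolayers, 1 day old, in 2% FCS medium. Compound added as serial half-log dilutions from 100 μM immediately before rhinovirus infection. Activity calculated per Pauwels; IC50 is the mean of at least 3 experiments.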

rhinovirus B14 = assay: Antiviral activity against Rhinovirus B14 infected in human HeLa cell line assessed as inhibition of virus-induced cytopathic effect measured after 72 hrs by crystal violet uptake assay; type: functional, organism-based; how it was run: as §2
Coxsackievirus B3 [5] = assay: Antiviral activity against Coxsackievirus B3 Nancy infected in human HeLa cell line assessed as inhibition of virus-induced cytopathic effect measured after 48 hrs by crystal violet uptake assay; type: functional, organism-based; how it was run: as §1
rhinovirus B5 = assay: Antiviral activity against Rhinovirus B5 infected in human HeLa cell line assessed as inhibition of virus-induced cytopathic effect measured after 72 hrs by crystal violet uptake assay; type: functional, organism-based
How it was run: as §2, with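 “infection. CPE read at 72 h by crystal violet staining, elution and OD 550/630 nm, with six cell and six virus controls per plate.” for “infection.”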

[6] = Enterovirus B, 97927, HeLa, 48 h, read-out: IC50
[7] = Rhinovirus A, HeLa, 72 h, read-out: IC50
[8] = Rhinovirus B, HeLa, 72 h, read-out: IC50
[9] = Enterovirus B, Nancy, HeLa, 48 h, read-out: IC50

| Structure (SMILES) | CC50 (HeLa) | IC50 (Coxsackievirus B3 [1]; [6]) | IC50 (Coxsackievirus B3 [2]) | IC50 (Coxsackievirus B3 [3]) | IC50 (Coxsackievirus B3 [4]) | IC50 (rhinovirus A2; [7]) | IC50 (rhinovirus B14; [8]) | IC50 (Coxsackievirus B3 [5]) | IC50 (Coxsackievirus B3 [4]; read-out: IC50) | IC50 (rhinovirus A2) | IC50 (rhinovirus B5) | IC50 (rhinovirus B14) | IC50 (Coxsackievirus B3 [2]; read-out: IC50) | IC50 (Coxsackievirus B3 [1]) | IC50 (Coxsackievirus B3 [5]; [9]) | IC50 (rhinovirus B5; [8]) |
| --- | --- | --- | --- | --- | --- | --- | --- | --- | --- | --- | --- | --- | --- | --- | --- | --- |
| Cc1cc(-c2noc(C(F)(F)F)n2)cc(C)c1OCCCc1cc(C(=O)OC(C)C)no1 | 17.9 µM | 0.19 µM | Not Active | 4.09 µM | Not Active | 2.43 µM | 0.43 µM | – | – | – | – | – | – | – | – | – |
| CCOC(=O)c1cc(CCCOc2ccc(-c3noc(C(F)(F)F)n3)cc2F)on1 | 60.2 µM | 0.217 µM | – | 1.35 µM | – | – | 0.5 µM | Not Active | 24.9 µM | Not Active | Not Active | – | – | – | – | – |
| CCOC(=O)c1cc(CCCOc2ccc(-c3noc(C(F)(F)F)n3)cc2C(F)(F)F)on1 | 28.4 µM | 0.03 µM | – | 0.01 µM | – | 4.89 µM | – | Not Active | 1.04 µM | – | Not Active | Not Active | – | – | – | – |
| CCOC(=O)c1cc(CCCOc2c(OC)cc(-c3noc(C(F)(F)F)n3)cc2[N+](=O)[O-])on1 | > 100 µM | 1.19 µM | – | 10.1 µM | – | 5.63 µM | 2.68 µM | Not Active | 43.8 µM | – | Not Active | – | – | – | – | – |
| CCOC(=O)c1cc(CCCOc2c(C)cc(-c3noc(C(F)(F)F)n3)cc2C)on1 | 17.2 µM | 0.07 µM | – | 0.94 µM | – | – | – | Not Active | 20.4 µM | – | – | – | 11.1 µM | – | – | – |
| Cc1cc(-c2noc(C(F)(F)F)n2)cc(C)c1OCCCc1cc(-c2ccc(OC(F)(F)F)cc2)no1 | > 100 µM | – | – | – | – | – | – | – | – | Not Active | – | – | – | Not Active | – | – |
| CCOC(=O)c1cc(CCCOc2ccc(-c3noc(C(F)(F)F)n3)cc2[N+](=O)[O-])on1 | > 100 µM | 0.148 µM | – | 0.18 µM | – | 47.7 µM | 2.93 µM | Not Active | 3.99 µM | – | Not Active | – | – | – | – | – |
| CN(C)C(=O)c1cc(CCCOc2ccc(-c3noc(C(F)(F)F)n3)cc2F)on1 | 20.2 µM | 0.025 µM | Not Active | 0.06 µM | – | 3.77 µM | 0.05 µM | – | 1.44 µM | – | – | – | – | – | 18.5 µM | 4.04 µM |
| Cc1cc(-c2noc(C(F)(F)F)n2)cc(C)c1OCCCc1cc(-c2ccccc2)no1 | > 100 µM | 0.14 µM | Not Active | 0.28 µM | – | 0.76 µM | 0.53 µM | – | 1.69 µM | – | Not Active | – | – | – | – | – |
| COc1cc(-c2noc(C(F)(F)F)n2)cc([N+](=O)[O-])c1OCCCc1cc(C(=O)N(C)C)no1 | 25.6 µM | 0.365 µM | Not Active | 0.88 µM | – | 0.32 µM | 0.2 µM | – | 0.84 µM | – | Not Active | – | – | – | 14.5 µM | – |
| CCOC(=O)c1cc(CCCOc2ccc(-c3noc(C(F)(F)F)n3)cc2-n2cccc2)on1 | 57.3 µM | 10.2 µM | – | – | – | – | – | Not Active | 14.3 µM | Not Active | Not Active | Not Active | – | – | – | – |
| CN(C)C(=O)c1cc(CCCOc2ccc(-c3noc(C(F)(F)F)n3)cc2)on1 | 28 µM | 0.458 µM | – | 0.02 µM | – | 4.61 µM | 0.04 µM | – | 8.11 µM | – | – | – | 27.5 µM | – | 10.8 µM | 1.74 µM |
| CCOC(=O)c1cc(CCCOc2ccc(-c3noc(C(F)(F)F)n3)cc2OC)on1 | > 100 µM | 0.49 µM | – | 3.41 µM | – | 59.7 µM | 0.66 µM | Not Active | 37.3 µM | – | – | – | – | – | – | 19.4 µM |
| CCNC(=O)c1cc(CCCOc2c(C)cc(-c3noc(C(F)(F)F)n3)cc2C)on1 | > 100 µM | 0.05 µM | Not Active | 0.48 µM | Not Active | 0.6 µM | 0.18 µM | – | – | – | – | – | – | – | – | – |
| CCOC(=O)c1cc(CCCOc2ccc(-c3noc(C(F)(F)F)n3)cc2NC(C)=O)on1 | > 100 µM | – | – | – | – | – | – | Not Active | – | Not Active | Not Active | Not Active | – | Not Active | – | – |
| COC(=O)c1cc(CCCOc2c(C)cc(-c3noc(C(F)(F)F)n3)cc2C)on1 | 35.4 µM | 0.06 µM | – | 1.53 µM | – | 0.36 µM | 0.37 µM | – | 12.8 µM | – | Not Active | – | 20.4 µM | – | 17.9 µM | – |
| CCOC(=O)c1cc(CCCOc2ccc(-c3noc(C(F)(F)F)n3)cc2)on1 | > 100 µM | 0.746 µM | – | 6.54 µM | – | – | 0.34 µM | Not Active | 42.9 µM | Not Active | Not Active | – | – | – | – | – |
| COc1ccc(-c2cc(CCCOc3c(C)cc(-c4noc(C(F)(F)F)n4)cc3C)on2)cc1OC | 41.9 µM | – | – | – | – | 2.11 µM | 2.78 µM | – | – | – | – | – | – | Not Active | – | – |
| Cc1cc(-c2noc(C(F)(F)F)n2)cc(C)c1OCCCc1cc(C(=O)NCc2ccccc2)no1 | > 100 µM | 1.39 µM | Not Active | 14.4 µM | Not Active | 0.23 µM | 0.25 µM | – | – | – | – | – | – | – | – | – |
| CCOC(=O)c1cc(CCCOc2ccc(-c3noc(C(F)(F)F)n3)cc2/N=C/N(C)C)on1 | > 100 µM | 19.9 µM | – | – | – | – | 29.3 µM | Not Active | – | Not Active | Not Active | – | – | – | – | – |
| CC(=O)Nc1cc(-c2noc(C(F)(F)F)n2)ccc1OCCCc1cc(C(=O)N(C)C)no1 | > 100 µM | 30.1 µM | – | 16.1 µM | – | – | 18.1 µM | Not Active | 73.2 µM | Not Active | Not Active | – | – | – | – | – |
| CN(C)C(=O)c1cc(CCCOc2ccc(-c3noc(C(F)(F)F)n3)cn2)on1 | 48.8 µM | 5.95 µM | – | – | – | – | 0.12 µM | – | 17.4 µM | – | – | – | – | – | 22.2 µM | 4.28 µM |
| COc1cc(-c2noc(C(F)(F)F)n2)ccc1OCCCc1cc(C(=O)N(C)C)no1 | 68 µM | 0.03 µM | – | 0.6 µM | – | 1.97 µM | 0.04 µM | – | 1.66 µM | – | – | – | 51.7 µM | – | 37.8 µM | 3.28 µM |
| CN(C)C(=O)c1cc(CCCOc2ccc(-c3noc(C(F)(F)F)n3)cc2-n2cccc2)on1 | 21.2 µM | 0.82 µM | – | 1.06 µM | – | 3.21 µM | 7.34 µM | Not Active | 3.55 µM | – | Not Active | – | – | – | – | – |
| Cc1cc(-c2noc(C(F)(F)F)n2)cc(C)c1OCCCc1cc(C(N)=O)no1 | > 100 µM | 0.07 µM | Not Active | 1.69 µM | Not Active | 0.5 µM | 0.22 µM | – | – | – | – | – | – | – | – | – |
| CCOC(=O)c1cc(CCCOc2ccc(-c3noc(C(F)(F)F)n3)cc2N)on1 | > 100 µM | 20 µM | – | – | – | – | 14.3 µM | Not Active | – | Not Active | Not Active | – | – | – | – | – |
| CCOC(=O)c1cc(CCCOc2ccc(-c3noc(C(F)(F)F)n3)cc2C)on1 | 35.1 µM | 0.062 µM | Not Active | 0.61 µM | – | – | 0.52 µM | – | 1.23 µM | Not Active | Not Active | – | – | – | 19 µM | – |
| N=C(N)N [GUANIDINE HYDROCHLORIDE] | – | 592 µM | – | 682 µM | – | – | – | – | 725 µM | – | – | – | 664 µM | – | 423 µM | – |
| Cc1cc(CCCOc2c(C)cc(-c3noc(C(F)(F)F)n3)cc2C)on1 [PLECONARIL] | 26.2 µM | – | Not Active | 2.05 µM | – | – | – | Not Active | 3.97 µM | – | Not Active | – | – | – | – | – |

From ChEMBL document CHEMBL4765245 (Eur J Med Chem, 2020)
